For series [1], the system named is Staphylococcus aureus. As to the kind of experiment: Minimal inhibitory concentration against […] aureus ATCC 6538 strain. The series is classed as functional. An outline of the steps: (§1)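 Agar dilution on TSA agar; compounds added by 2-fold dilution to melted medium at 50 °C just before pouring. Organisms stored at –80 °C, diluted in peptonated water to 1–2 × 10^7 CFU, applied with multipoint inoculator. MIC = lowest concentration preventing visible growth after 24 h at 35 °C.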

Series [2] has as its system Enterobacter cloacae. As to the kind of experiment: Minimal inhibitory concentration against Enterobacter cloacae OMNFI174 strain. The series is classed as functional. A digest of the protocol:
as §1

The test system of series [3] is Escherichia coli. As to the kind of experiment: Minimal inhibitory concentration against Escherichia coli ISF 432 strain. In kind it is functional. A digest of the protocol:
as §1

Series [4] deals with Klebsiella pneumoniae. Kind of series: Minimal inhibitory concentration against Klebsiella pneumoniae ATCC 10031 strain. In kind it is functional. A digest of the protocol:
as §1

Series [5] relates to Proteus vulgaris. Kind of series: Minimal inhibitory concentration against Proteus vulgaris CNUR6 strain. The series is classed as functional. An outline of the steps:
as §1

Series [6] in a line: Minimal inhibitory concentration against Shigella enteritidis strain. The series is classed as functional. An outline of the steps:
as §1

Series [7] has as its system Pseudomonas aeruginosa. Kind of series: Minimal inhibitory concentration against Pseudomonas aeruginosa ATCC 9027 strain. The series is classed as functional. An outline of the steps: as §1
The test system of series [8] is Enterococcus faecalis. Kind of series: Minimal inhibitory concentration against Streptococcus faecalis LEP strain. The series is classed as functional. A digest of the protocol:
as §1

Series [9] is described as follows: Urinary excretion in rat after 0-4 hours of oral administration at 50 mg/kg. In kind it is ADME, organism-based. Also noted: dose 50 mg/kg, route oral. The conditions noted are these: urine. An outline of the steps:
(§2)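 Fasted male Wistar rats, three per group, dosed orally at 50 mg/kg. Urine collected over 0-4, 4-8 and 8-24 h, diluted 1:100 in ultrapure water, then treated with water and 70% perchloric acid, vortexed and centrifuged. Supernatant analysed by HPLC with pH 2.8 KH2PO4/phosphoric acid mobile phase. Result given as % of administered dose excreted.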

The nature of series [10]: Plasma concentration level in rat after 4 hours of oral administration at 50 mg/kg. In kind it is ADME, organism-based. On the set-up: dose 50 mg/kg, route oral. An outline of the steps: (§3)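 Fasted male Wistar rats, three per group, single oral dose 50 mg/kg. Plasma taken at timed points, deproteinized with 70% perchloric acid, vortexed, centrifuged; supernatant analysed by HPLC, mobile-phase buffer 0.01 M KH2PO4 brought to pH 2.8 with phosphoric acid. Values as mean ± error over the group.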

The nature of series [11]: Plasma concentration level in rat after 15 hours of oral administration at 50 mg/kg. The series is classed as ADME, organism-based. Also noted: dose 50 mg/kg, route oral. A digest of the protocol:
as §3

The nature of series [12]: Urinary excretion in rat after 8-24 hours of oral administration at 50 mg/kg. In kind it is ADME, organism-based. On the set-up: dose 50 mg/kg, route oral. The conditions noted are these: urine. An outline of the steps: as §2
A short description of series [13]: Plasma concentration level in rat after 1 hour of oral administration at 50 mg/kg. On the set-up: dose 50 mg/kg, route oral. In kind it is ADME, organism-based. An outline of the steps: as §3
Series [14] is described as follows: Urinary excretion in rat after 4-8 hours of oral administration at 50 mg/kg. In kind it is ADME, organism-based. Also noted: dose 50 mg/kg, route oral. The following applies: urine. An outline of the steps: as §2

For eleven molecules, MIC, dose excreted and concentration results are on record in ChEMBL document CHEMBL1126958, “Quinolinecarboxylic acids. 3. Synthesis and antibacterial evaluation of 2-substituted-7-oxo-2,3-dihydro-7H-pyrido[1,2,3-de] [1,4]benzothiazine-6-carboxylic acids related to rufloxacin” (J Med Chem, 1993).

Each structure is given as a SMILES string. ≈ marks a conversion by molar mass, not a printed value.

As a reminder, the MIC is the lowest concentration found to suppress growth. Lower therefore signals inhibition by little substance. For the molecule `O=C(O)c1cn2c3c(c(N4CCNCC4)c(F)cc3c1=O)SC(c1ccc(F)cc1)C2` (configuration not stated), the MIC in [1] was 16 µg/mL (≈ 36.1 µM); in series [2] it was 32 µg/mL (≈ 72.2 µM); in series [3], 2 µg/mL (≈ 4.51 µM); in [4], 16 µg/mL (≈ 36.1 µM); in series [5], over 64 µg/mL; in series [6] it was 32 µg/mL (≈ 72.2 µM). The MIC in series [7] is over 64 µg/mL; in series [8] it was 16 µg/mL (≈ 36.1 µM).

As to `CC1Cn2cc(C(=O)O)c(=O)c3cc(F)c(N4CCN(c5ccccn5)CC4)c(c32)S1` (configuration not stated), the MIC was 0.5 µg/mL (≈ 1.14 µM) in series [1]; over 64 µg/mL in series [2]; 1 µg/mL (≈ 2.27 µM) in [3]; 2 µg/mL (≈ 4.54 µM) in series [4]; over 64 µg/mL in [5]; over 64 µg/mL in series [6]. Besides, the figures for the MIC in [7] and in [8] were over 64 µg/mL and 2 µg/mL (≈ 4.54 µM), respectively.

`CC1Cn2cc(C(=O)O)c(=O)c3cc(F)c(N4CCN(Cc5ccc(F)cc5F)CC4)c(c32)S1` (configuration not stated): the minimum inhibitory concentration (MIC) in [1] is 32 µg/mL (≈ 65.4 µM); in series [2], over 64 µg/mL; in series [3], 8 µg/mL (≈ 16.3 µM); in series [4], over 64 µg/mL; in series [5], over 64 µg/mL; in series [6], over 64 µg/mL. Also, the MIC in [7] is over 64 µg/mL; in series [8], 64 µg/mL (≈ 131 µM).

In the case of `CC1Cn2cc(C(=O)O)c(=O)c3cc(F)c(N4CCN(C)CC4)c(c32)S1` (configuration not stated), the dose excreted in [9] came to 1.5%; in series [12], 5.17%; in series [14], 2.59%. In series [10], the concentration at 4 h came to 7610 ng/mL. This molecule came in with a concentration at 15 h in [11] of 270 ng/mL. The MIC in series [1] stood at 1 µg/mL (≈ 2.65 µM); in [2] it was 4 µg/mL (≈ 10.6 µM); in series [3] it was 0.25 µg/mL (≈ 0.662 µM); in series [4], 0.25 µg/mL (≈ 0.662 µM); in [5], 32 µg/mL (≈ 84.8 µM); in series [6], 2 µg/mL (≈ 5.3 µM). The MIC in series [7] turned out to be 16 µg/mL (≈ 42.4 µM); in [8], 32 µg/mL (≈ 84.8 µM). Besides, in series [13], the concentration at 1 h stood at 14100 ng/mL.

Consider `CC1Cn2cc(C(=O)O)c(=O)c3cc(F)c(N4CCN(Cc5cccc(F)c5)CC4)c(c32)S1` (configuration not stated), for which the MIC in [1] was 32 µg/mL (≈ 67.9 µM); in series [2], over 64 µg/mL; in series [3], 16 µg/mL (≈ 33.9 µM); in series [4] it was over 64 µg/mL; in series [5] it was over 64 µg/mL; in [6] it was over 64 µg/mL. The MIC in series [7] and in series [8] was over 64 µg/mL in each case.

With `CC1Cn2cc(C(=O)O)c(=O)c3cc(F)c(N4CCCNCC4)c(c32)S1` (configuration not stated), the MIC in [1] came to 2 µg/mL (≈ 5.3 µM); in series [2], 8 µg/mL (≈ 21.2 µM); in series [3], 4 µg/mL (≈ 10.6 µM); in series [4] it was 1 µg/mL (≈ 2.65 µM); in series [5], 64 µg/mL (≈ 170 µM); in series [6], 32 µg/mL (≈ 84.8 µM). Further, the MIC in series [7] was over 64 µg/mL; in [8], 32 µg/mL (≈ 84.8 µM).

For `CC1Cn2cc(C(=O)O)c(=O)c3cc(F)c(Cl)c(c32)S1` (configuration not stated), the MIC in series [1] is 2 µg/mL (≈ 6.37 µM); in [2], 2 µg/mL (≈ 6.37 µM); in [3] it was 0.12 µg/mL (≈ 0.382 µM); in [4] it was 8 µg/mL (≈ 25.5 µM); in series [5] it was over 64 µg/mL; in [6] it was 4 µg/mL (≈ 12.7 µM). Further, the MIC in series [7] and in series [8] was 32 µg/mL (≈ 102 µM) in each case.

For `CC1Cn2cc(C(=O)O)c(=O)c3cc(F)c(-n4ccnc4)c(c32)S1` (configuration not stated), the MIC in [1] is 16 µg/mL (≈ 46.3 µM); in series [2] it was 16 µg/mL (≈ 46.3 µM); in series [3], 0.12 µg/mL (≈ 0.347 µM); in series [4], 0.25 µg/mL (≈ 0.724 µM); in series [5], over 64 µg/mL; in series [6], 4 µg/mL (≈ 11.6 µM). Also, the MIC in [7] worked out at 64 µg/mL (≈ 185 µM); in [8] it was 32 µg/mL (≈ 92.7 µM).

As to `CC1Cn2cc(C(=O)O)c(=O)c3cc(F)c(N4CCCC4)c(c32)S1` (configuration not stated), the MIC in [1] was 2 µg/mL (≈ 5.74 µM); in [2], 16 µg/mL (≈ 45.9 µM); in series [3], 0.25 µg/mL (≈ 0.718 µM); in series [4], 2 µg/mL (≈ 5.74 µM); in series [5], over 64 µg/mL; in series [6], 16 µg/mL (≈ 45.9 µM). Besides, the MIC in series [7] was over 64 µg/mL; in series [8], 32 µg/mL (≈ 91.8 µM).

Turning to `O=C(O)c1cn2c3c(c(N4CCNCC4)c(F)cc3c1=O)SCC2`, the dose excreted amounted to 2.73% in series [9], 11.5% in series [12] and 5.59% in [14].

As for `CC1Cn2cc(C(=O)O)c(=O)c3cc(F)c(N4CCNCC4)c(c32)S1` (configuration not stated), the dose excreted was found to be 0.37% in series [9], 3.12% in [12] and 1.92% in [14]. Besides, the MIC in series [1] was 8 µg/mL (≈ 22 µM); in series [2] it was 16 µg/mL (≈ 44 µM); in series [3], 0.25 µg/mL (≈ 0.688 µM); in series [4], 2 µg/mL (≈ 5.5 µM); in [5], over 64 µg/mL; in [6] it was 8 µg/mL (≈ 22 µM). In addition, the MIC in series [7] is 64 µg/mL (≈ 176 µM); in series [8], over 64 µg/mL.
